# Assay results reported in PubChem BioAssay AID617 (SRMLSC, 2007).
# pIC50: −log10 of the molar value.
# Test system: E. coli BW25113 ΔtolC growth inhibition, OD615
# Experiment: growth inhibitors of E. coli tolC mutant, dose response, strain BW25113 ΔtolC::kan (AID 617)
# Outline: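 system = E. coli BW25113 tolC deletion strain (ΔtolC::kan), whole bacterial cells | technique = optical density (absorbance) at 615 nm | dosing = compounds in serially diluted dose-response series | times = bacterial growth with compound for 20 h, 37 °C | evaluation = growth-inhibition IC50 from four-parameter logistic curve, bounds set to 0% and 100%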
row,Structure (SMILES),pIC50
1,CCn1c(SCC(=O)Nc2nc(-c3ccc(C)cc3)cs2)nnc1-c1ccccc1O,5.39
2,CCOC(=O)c1sc2nc(CC(=O)OC)nc(N3CCN(c4ccccn4)CC3)c2c1C,4.60
3,CCOC(=O)C1=C(N)OC2=C(C(=O)CCC2)C12C(=O)N1c3c(ccc(C)c32)C(C)=CC1(C)C (stereo unspecified),4.86
4,CCOC(=O)c1c(NS(=O)(=O)c2cccc(OC)c2)sc2c1CCC2,4.25
5,CCOC(=O)N1CCN(c2nc3ccccc3nc2C(C#N)S(=O)(=O)c2ccc(C)cc2)CC1 (stereo unspecified),5.10
6,CCOCCn1c(CN(Cc2ccccc2)Cc2ccccc2)nc2c1c(=O)n(C)c(=O)n2C,4.88
7,O=C(Nc1ccccc1N1CCCCC1)c1cccc(F)c1,4.82
8,O=C(Nc1ccn(Cc2ccc(Cl)cc2)n1)c1ccc2c(c1)OCO2,5.14
9,O=C(c1noc2c1CCc1ccccc1-2)N1CCc2ccccc2C1,5.18
10,Oc1c(CN2CCc3ccccc3C2)cc(Cl)c2cccnc12,5.06
11,N#CC1=C(N)SC(N)=C(C#N)C1CCC1CCCCC1,5.44
12,CC(C)(C)c1cc(C(F)(F)F)nc(SCCCNC(=O)c2ccco2)n1,5.20
13,CC(C)COc1ccc(-c2nnc(-c3ccco3)o2)cc1,4.39
14,Cc1ccc(NC(=O)CSC2=C(C#N)C(c3ccco3)C3=C(CC(C)(C)CC3=O)N2)cc1 (stereo unspecified),5.05
15,Cc1cc(Nc2ccccc2)n(-c2nc3ccccc3[nH]2)n1,5.31
16,CCOC(=O)Cc1c(C)nc2c(-c3cccc(Br)c3)c[nH]n2c1=O,6.77
17,CCOC(=O)C1C(=O)C=C(c2ccc(OC)cc2)CC1c1ccco1 (stereo unspecified),4.94
18,Cc1cc(Cl)ccc1OC(C)C(=O)Nc1ccccc1N1CCOCC1 (stereo unspecified),5.07
19,CCSc1nnc(NC(=O)c2nc(-c3ccccc3)n(-c3ccccc3)n2)s1,5.65

row,Structure (SMILES),pIC50
1,c1ccc(-n2nnnc2Oc2cccc3cccnc23)cc1,5.12
2,O=C(Nc1nc2ccccc2n1CCOc1ccc(Cl)cc1)c1ccco1,4.60
3,CCCCNc1cc(C)nc(NCc2ccccc2)n1,5.11
4,O=C(O)CCCC(=O)N1CCc2cc(S(=O)(=O)N3CCc4ccccc43)ccc21,4.97
5,O=c1n(Cc2ccc(Cl)cc2)c2sc3c(c2c2ncnn12)CCCC3,5.13
6,Cc1cccc2cc(CN(Cc3ccco3)C(=O)NC3CCCCC3)c(=O)[nH]c12,4.83
7,O=C(Nc1cccc(Cl)c1)Nc1nccs1,4.96
8,O=C(CCSc1nc(-c2ccco2)cc(C(F)(F)F)n1)N1CCCc2ccccc21,5.04
9,Cc1cc(NC(=O)c2noc3c2CCCC3)nn1Cc1ccc(Cl)cc1,4.73
10,c1ccc(Cn2nnnc2C(c2cccs2)N2CCCCCC2)cc1 (stereo unspecified),5.02
11,COc1cc(NS(=O)(=O)c2ccc(NC(=O)COc3ccccc3Cl)cc2)nc(OC)n1,4.61
12,CC1Cc2cc(-c3csc(NC(=O)Cc4cccs4)n3)ccc2N1S(C)(=O)=O (stereo unspecified),4.81
13,Cc1ccc(C)c(N2CCN(C(=O)c3cc4sccc4n3C)CC2)c1,4.82
14,CCCCN1C(=O)C2ON(c3ccccc3C)C(c3ccco3)C2C1=O (stereo unspecified),4.84
15,COc1ccccc1Cc1nc(-c2ccc(Br)o2)no1,4.70
16,CC(C)OCCCNc1ncnc2c1[nH]c1ccc(F)cc12,5.14
17,Cc1cc(N2CCC(C(=O)Nc3ccc(F)cc3)CC2)nc(-c2ccccc2)n1,4.65
18,CCCOc1ccccc1NC(=O)c1c(-c2ccccc2)noc1C,4.82
19,CCOc1ccc(N(CC(=O)Nc2ccc(C)c(C)c2)S(=O)(=O)c2c(C)noc2C)cc1,4.81

row,Structure (SMILES),pIC50
1,c1ccc(-c2nc(NCc3ccco3)c3ccccc3n2)nc1,5.26
2,Cc1ccc(C)c(S(=O)(=O)C(C#N)c2nc3ccccc3nc2N2CCOCC2)c1 (stereo unspecified),4.94
3,Cc1ccc(C)n1-n1cnc2sc(-c3ccccc3)cc2c1=O,5.15
4,Cc1cccc(C(C)(C)C)c1OCCn1ccnc1,4.93
5,CCN1C(=O)CSC1=NC1C2CC3CC(C2)CC1C3 (stereo unspecified),4.47
6,Cc1ccc(S(=O)(=O)c2nc(Nc3nccs3)sc2Cl)cc1,5.61
7,O=C(Nc1ccc(Cl)c(Cl)c1)OCc1cccnc1,4.86
8,COc1ccc(NC(=O)N(C2CCCCC2)C(C)c2ccco2)c(OC)c1 (stereo unspecified),4.82
9,CCCCC(=O)Nc1cccc(-c2nnc(-c3ccccc3)o2)c1,4.77
10,N#Cc1c(NC(=O)c2ccc(Br)o2)n(-c2ccccc2)c2nc3ccccc3nc12,4.82
11,COc1ccccc1N1CCN(C(=O)COc2ccc(C)cc2Br)CC1,4.59
12,N#C/C(=C\C1CC=CCC1)c1nc2ccccc2[nH]1 (stereo unspecified),4.43
13,CCOC(=O)N1CCC(c2cc(=O)n3[nH]c(C)c(-c4ccc(F)cc4)c3n2)CC1,5.77
14,Oc1c(CN2CCCCC2)cc(Br)c2cccnc12,5.32
15,Cc1csc(NC(=O)C2CCCN(S(=O)(=O)c3ccc(Br)s3)C2)n1 (stereo unspecified),4.91
16,Fc1ccc(Cn2nnnc2C(c2cccs2)N2CCCCCC2)cc1 (stereo unspecified),4.98
17,O=C(NCc1ccco1)c1ccc(S(=O)(=O)N2CCCc3ccccc32)cc1,4.52
18,O=C(NCc1ccco1)c1sc(=S)n2c1[nH]c(=O)c1ccccc12,5.90
